# Assay results: article PMC6662154 (ACS Central Science, 2019)
# Where no end group is shown, it is not given here.
# T1: PscE–PscG heterodimer (Pseudomonas aeruginosa, UniProt P95435)
# T1 sequence (P95435 1-115): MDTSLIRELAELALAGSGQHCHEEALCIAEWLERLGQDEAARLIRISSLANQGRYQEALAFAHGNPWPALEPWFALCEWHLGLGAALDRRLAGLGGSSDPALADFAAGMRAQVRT
# T1 sequence (Q9I317 1-67 partner): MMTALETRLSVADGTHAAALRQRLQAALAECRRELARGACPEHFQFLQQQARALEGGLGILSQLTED
# T2: preformed PscE–PscG heterodimer (Pseudomonas aeruginosa, UniProt Q9I317 1-67; P95435 1-115)
# T2 sequence (looked up) 1: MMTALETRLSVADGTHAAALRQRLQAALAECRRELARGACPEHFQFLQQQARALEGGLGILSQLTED
# T2 sequence (looked up) 2: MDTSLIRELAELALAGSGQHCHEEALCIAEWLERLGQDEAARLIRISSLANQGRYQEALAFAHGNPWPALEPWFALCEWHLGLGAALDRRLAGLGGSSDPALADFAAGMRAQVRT
# T3: PscG (Pseudomonas aeruginosa, UniProt P95435 1-115)
# T3 sequence (looked up): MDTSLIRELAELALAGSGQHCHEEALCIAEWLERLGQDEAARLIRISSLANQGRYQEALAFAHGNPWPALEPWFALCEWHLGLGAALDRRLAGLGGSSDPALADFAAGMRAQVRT
# How the values were obtained:
# PscE–PscG heterodimer = molecular target: T1, PscE–PscG heterodimer; assay: Fluorescence polarization competitive binding assay
# [1] = test system: secretion of ExoS by PAO1; assay: Inhibition of T3SS-mediated effector secretion; assay type: cell-based, Pseudomonas aeruginosa; conditions: 100 μM; PAO1 grown under low-calcium conditions
# Outline: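 To induce the T3SS, overnight PAO1 was diluted to OD600 0.3 in LB containing 5 mM EGTA and 20 mM MgCl2, with test compound, then shaken gently 3–4 h to OD 1.5. Controls were LB with 2% DMSO, and EGTA/MgCl2 medium with 2% DMSO. Supernatant proteins were TCA-precipitated (10%, 2 h on ice). Secreted and total ExoS were immunoblotted and measured by densitometry as % secreted of total; mean ± SD, three experiments.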
# [2] = test system: J774A.1 cells infected with PAO1; assay: LDH release assay, PAO1-infected macrophages; assay type: cell-based, mouse; conditions: different concentrations, MOI 8, 5 h
# [3] = test system: intracellular PAO1 in J774A.1 cells; assay: Quantification of intracellular bacteria in macrophages; assay type: cell-based, Pseudomonas aeruginosa; conditions: different concentrations; gentamicin at 2 h postinfection
# Outline: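 J774A.1 cells were seeded at 5 × 10^4 per well, grown 24 h and switched to serum-free medium 1 h before infection with mid-exponential PAO1 at MOI 8. Cells were infected 2 h with test compound (0–100 μM, 2% DMSO), washed, and exposed to gentamicin (50 μg/mL) for 2 h. Lysates were plated for intracellular counts, normalised to mock-treated infected cells; mean ± SD, three experiments.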
# [4] = test system: PAO1 in the bronchoalveolar lavage; assay: Bacterial burden in bronchoalveolar lavage of PAO1-infected mice; assay type: in vivo, mouse; conditions: single dose 100 μM at the time of infection; sampled 18 h postinfection
# Outline: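 Female 6-week-old C57BL/6J mice were lightly anaesthetised with inhaled sevoflurane and given PAO1 intranasally (1 × 10^7 CFU in 20 μL PBS). Test compound (100 μM, 1% DMSO) was given with the inoculum; PBS with 1% DMSO served as mock treatment. At 18 h the animals were killed. Lavage was plated for counts. Lungs were formalin-fixed, paraffin-embedded, H&E-stained and scored by degree of inflammation.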
# [5] = molecular target: T2, preformed PscE–PscG heterodimer; assay: ITC
# [6] = molecular target: T2, preformed PscE–PscG heterodimer; assay: fluorescence polarisation
# PscG = molecular target: T3, PscG; assay: fluorescence polarisation
# [7] = molecular target: T2, preformed PscE–PscG heterodimer; assay: fluorescence polarisation; remark: listed apart in the source
molecule,measurement,setting,value
"C[C@H]1COC2=C1C(=O)C(=O)c1c2ccc2c1CCCC2(C)C [crpTSN, cryptotanshinone]",competition with FAM-PscF69–85 for PscE–PscG binding (result in words),PscE–PscG heterodimer,inactive
same,effect on secretion of ExoS,[1],no inhibitory activity
same,"inhibition of Pseudomonas-aeruginosa-induced cell lysis (LDH release), in words",[2],inactive
CC(Oc1ccc(Cl)cc1Cl)C(=O)NCc1ccc2c(c1)OCO2 (stereo not drawn) [MBX-1641],competition with FAM-PscF69–85 for PscE–PscG binding (result in words),PscE–PscG heterodimer,no effect
same,"inhibition of Pseudomonas-aeruginosa-induced cell lysis (LDH release), in words",[2],inhibited
same,inhibition of intracellular bacterial survival / proliferation of PAO1,[3],inhibited
same,bacterial burden in the bronchoalveolar lavage,[4],reduced bacterial burden
Cc1coc2c1C(=O)C(=O)c1c-2ccc2c1CCCC2(C)C [tanshinone 2A],competition with FAM-PscF69–85 for PscE–PscG binding (result in words),PscE–PscG heterodimer,inactive
"TVTRALRDLMQGILQKI (peptide, UniProt P95434 69-85, looked up) [PscF^69–85]",Kd,[5],0.0515 µM
same,IC50,[6],4.32 µM
"TVTRALRDLMQGILQKI (peptide, UniProt P95434 69-85, looked up, also: fluorescein (FAM) label) [^FAMPscF^69–85]",Kd,PscG,10.8 µM
same,Kd,[7],0.052 µM
